Reference: ChEMBL document CHEMBL5058577, “EUbOPEN Chemogenomics Library 2 (Multiplex)” (2022)

System: U2OS
Assay: Multiplex assay against U2OS
Type: toxicity, cell-based
Conditions: human
Summary of the method: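 Per cents of healthy-nucleus cells form the tubulin, mitochondrial-mass and membrane-permeability phenotype values. Live cells were stained at seeding with Hoechst33342, BioTracker Green Microtubule Cytoskeleton Dye, MitoTracker Red and Annexin V Alexa Fluor 680. After compound addition they were imaged on a CQ1 microscope at 37°C and 5% CO2, and CellPathfinder machine-learning gating split them into Hoechst high-intensity objects or normal cells, normal cells into healthy, pyknosed or fragmented nuclei, and pyknosed cells into mitotic or apoptotic.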

[1] = 12 h, 1 µM, compound concentration 1 uM, replicate 1
[2] = 12 h, 1 µM, compound concentration 1 uM, replicate 2
[3] = 12 h, 10 µM, compound concentration 10 uM, replicate 1
[4] = 12 h, 10 µM, compound concentration 10 uM, replicate 2
[5] = 24 h, 1 µM, compound concentration 1 uM, replicate 1
[6] = 24 h, 1 µM, compound concentration 1 uM, replicate 2
[7] = 24 h, 10 µM, compound concentration 10 uM, replicate 1
[8] = 24 h, 10 µM, compound concentration 10 uM, replicate 2
[9] = 48 h, 1 µM, compound concentration 1 uM, replicate 1
[10] = 48 h, 1 µM, compound concentration 1 uM, replicate 2
[11] = 48 h, 10 µM, compound concentration 10 uM, replicate 1
[12] = 48 h, 10 µM, compound concentration 10 uM, replicate 2

CCc1nn2c(C)cc(C)nc2c1Cc1ccc(-c2nnc(C3CCNCC3)o2)cc1
Population Apoptotic (%) [1]: 42% | Population Fragmented Nuclei (%) [1]: 28% | Population Healthy Nuclei (%) [1]: 60% | Population Hoechst High Intensity Objects (%) [1]: 3% | Population Membrane Permeable-Phenotype (%) [1]: 12% | Population Mitochondria Different-Phenotype (%) [1]: 10% | Population Mitotic Cells (%) [1]: 57% | Population Normal (%) [1]: 96% | Population Pyknosed Nuclei (%) [1]: 10% | Population Tubulin-Different-Phenotype (%) [1]: 11% | Total Cell Count [1]: 251 | Population Apoptotic (%) [2]: 85% | Population Fragmented Nuclei (%) [2]: 9% | Population Healthy Nuclei (%) [2]: 84% | Population Hoechst High Intensity Objects (%) [2]: 2% | Population Membrane Permeable-Phenotype (%) [2]: 14% | Population Mitochondria Different-Phenotype (%) [2]: 17% | Population Mitotic Cells (%) [2]: 14% | Population Normal (%) [2]: 97% | Population Pyknosed Nuclei (%) [2]: 6% | Population Tubulin-Different-Phenotype (%) [2]: 4% | Total Cell Count [2]: 110 | Population Apoptotic (%) [3]: 68% | Population Fragmented Nuclei (%) [3]: 24% | Population Healthy Nuclei (%) [3]: 55% | Population Hoechst High Intensity Objects (%) [3]: 5% | Population Membrane Permeable-Phenotype (%) [3]: 26% | Population Mitochondria Different-Phenotype (%) [3]: 43% | Population Mitotic Cells (%) [3]: 31% | Population Normal (%) [3]: 94% | Population Pyknosed Nuclei (%) [3]: 20% | Population Tubulin-Different-Phenotype (%) [3]: 28% | Total Cell Count [3]: 214 | Population Apoptotic (%) [4]: 77% | Population Fragmented Nuclei (%) [4]: 8% | Population Healthy Nuclei (%) [4]: 76% | Population Hoechst High Intensity Objects (%) [4]: 2% | Population Membrane Permeable-Phenotype (%) [4]: 30% | Population Mitochondria Different-Phenotype (%) [4]: 62% | Population Mitotic Cells (%) [4]: 22% | Population Normal (%) [4]: 97% | Population Pyknosed Nuclei (%) [4]: 14% | Population Tubulin-Different-Phenotype (%) [4]: 44% | Total Cell Count [4]: 129 | Population Apoptotic (%) [5]: 80% | Population Fragmented Nuclei (%) [5]: 26% | Population Healthy Nuclei (%) [5]: 63% | Population Hoechst High Intensity Objects (%) [5]: 2% | Population Membrane Permeable-Phenotype (%) [5]: 4% | Population Mitochondria Different-Phenotype (%) [5]: 6% | Population Mitotic Cells (%) [5]: 20% | Population Normal (%) [5]: 97% | Population Pyknosed Nuclei (%) [5]: 10% | Population Tubulin-Different-Phenotype (%) [5]: 3% | Total Cell Count [5]: 296 | Population Apoptotic (%) [6]: 87% | Population Fragmented Nuclei (%) [6]: 13% | Population Healthy Nuclei (%) [6]: 80% | Population Hoechst High Intensity Objects (%) [6]: 3% | Population Membrane Permeable-Phenotype (%) [6]: 7% | Population Mitochondria Different-Phenotype (%) [6]: 12% | Population Mitotic Cells (%) [6]: 12% | Population Normal (%) [6]: 96% | Population Pyknosed Nuclei (%) [6]: 6% | Total Cell Count [6]: 130 | Population Apoptotic (%) [7]: 77% | Population Fragmented Nuclei (%) [7]: 24% | Population Healthy Nuclei (%) [7]: 55% | Population Hoechst High Intensity Objects (%) [7]: 3% | Population Membrane Permeable-Phenotype (%) [7]: 9% | Population Mitochondria Different-Phenotype (%) [7]: 40% | Population Mitotic Cells (%) [7]: 22% | Population Normal (%) [7]: 96% | Population Pyknosed Nuclei (%) [7]: 19% | Population Tubulin-Different-Phenotype (%) [7]: 7% | Total Cell Count [7]: 236 | Population Apoptotic (%) [8]: 71% | Population Fragmented Nuclei (%) [8]: 15% | Population Healthy Nuclei (%) [8]: 71% | Population Membrane Permeable-Phenotype (%) [8]: 16% | Population Mitochondria Different-Phenotype (%) [8]: 61% | Population Mitotic Cells (%) [8]: 28% | Population Pyknosed Nuclei (%) [8]: 13% | Population Tubulin-Different-Phenotype (%) [8]: 28% | Total Cell Count [8]: 163 | Population Apoptotic (%) [9]: 90% | Population Fragmented Nuclei (%) [9]: 17% | Population Healthy Nuclei (%) [9]: 71% | Population Hoechst High Intensity Objects (%) [9]: 2% | Population Membrane Permeable-Phenotype (%) [9]: 6% | Population Mitochondria Different-Phenotype (%) [9]: 2% | Population Mitotic Cells (%) [9]: 10% | Population Normal (%) [9]: 97% | Population Pyknosed Nuclei (%) [9]: 10% | Population Tubulin-Different-Phenotype (%) [9]: 4% | Total Cell Count [9]: 376 | Population Apoptotic (%) [10]: 85% | Population Fragmented Nuclei (%) [10]: 12% | Population Healthy Nuclei (%) [10]: 72% | Population Membrane Permeable-Phenotype (%) [10]: 7% | Population Mitochondria Different-Phenotype (%) [10]: 6% | Population Mitotic Cells (%) [10]: 14% | Population Pyknosed Nuclei (%) [10]: 14% | Total Cell Count [10]: 187 | Population Apoptotic (%) [11]: 82% | Population Fragmented Nuclei (%) [11]: 24% | Population Healthy Nuclei (%) [11]: 55% | Population Hoechst High Intensity Objects (%) [11]: 2% | Population Membrane Permeable-Phenotype (%) [11]: 10% | Population Mitochondria Different-Phenotype (%) [11]: 29% | Population Mitotic Cells (%) [11]: 17% | Population Normal (%) [11]: 97% | Population Pyknosed Nuclei (%) [11]: 19% | Population Tubulin-Different-Phenotype (%) [11]: 3% | Total Cell Count [11]: 290 | Population Apoptotic (%) [12]: 75% | Population Fragmented Nuclei (%) [12]: 12% | Population Healthy Nuclei (%) [12]: 71% | Population Membrane Permeable-Phenotype (%) [12]: 22% | Population Mitochondria Different-Phenotype (%) [12]: 31% | Population Mitotic Cells (%) [12]: 24% | Population Pyknosed Nuclei (%) [12]: 15% | Population Tubulin-Different-Phenotype (%) [12]: 18% | Total Cell Count [12]: 219

N[C@](CC1c2ccccc2Oc2ccccc21)(C(=O)O)[C@H]1C[C@@H]1C(=O)O
Population Apoptotic (%) [1]: 80% | Population Fragmented Nuclei (%) [1]: 22% | Population Healthy Nuclei (%) [1]: 67% | Population Hoechst High Intensity Objects (%) [1]: 1% | Population Membrane Permeable-Phenotype (%) [1]: 6% | Population Mitochondria Different-Phenotype (%) [1]: 2% | Population Mitotic Cells (%) [1]: 20% | Population Normal (%) [1]: 98% | Population Pyknosed Nuclei (%) [1]: 9% | Population Tubulin-Different-Phenotype (%) [1]: 4% | Total Cell Count [1]: 218 | Population Apoptotic (%) [2]: 72% | Population Fragmented Nuclei (%) [2]: 10% | Population Healthy Nuclei (%) [2]: 79% | Population Membrane Permeable-Phenotype (%) [2]: 1% | Population Mitochondria Different-Phenotype (%) [2]: 8% | Population Mitotic Cells (%) [2]: 27% | Population Tubulin-Different-Phenotype (%) [2]: 3% | Total Cell Count [2]: 114 | Population Apoptotic (%) [3]: 84% | Population Fragmented Nuclei (%) [3]: 18% | Population Healthy Nuclei (%) [3]: 72% | Population Hoechst High Intensity Objects (%) [3]: 3% | Population Membrane Permeable-Phenotype (%) [3]: 5% | Population Mitochondria Different-Phenotype (%) [3]: 3% | Population Mitotic Cells (%) [3]: 16% | Population Normal (%) [3]: 96% | Population Pyknosed Nuclei (%) [3]: 8% | Population Tubulin-Different-Phenotype (%) [3]: 2% | Total Cell Count [3]: 295 | Population Apoptotic (%) [4]: 83% | Population Fragmented Nuclei (%) [4]: 19% | Population Healthy Nuclei (%) [4]: 76% | Population Hoechst High Intensity Objects (%) [4]: 0% | Population Membrane Permeable-Phenotype (%) [4]: 7% | Population Mitochondria Different-Phenotype (%) [4]: 0% | Population Normal (%) [4]: 100% | Population Pyknosed Nuclei (%) [4]: 4% | Total Cell Count [4]: 141 | Population Apoptotic (%) [5]: 78% | Population Fragmented Nuclei (%) [5]: 20% | Population Healthy Nuclei (%) [5]: 70% | Population Hoechst High Intensity Objects (%) [5]: 1% | Population Membrane Permeable-Phenotype (%) [5]: 1% | Population Mitochondria Different-Phenotype (%) [5]: 1% | Population Mitotic Cells (%) [5]: 21% | Population Normal (%) [5]: 98% | Population Pyknosed Nuclei (%) [5]: 8% | Population Tubulin-Different-Phenotype (%) [5]: 1% | Total Cell Count [5]: 272 | Population Apoptotic (%) [6]: 63% | Population Fragmented Nuclei (%) [6]: 14% | Population Healthy Nuclei (%) [6]: 77% | Population Hoechst High Intensity Objects (%) [6]: 0% | Population Membrane Permeable-Phenotype (%) [6]: 4% | Population Mitochondria Different-Phenotype (%) [6]: 5% | Population Mitotic Cells (%) [6]: 36% | Population Normal (%) [6]: 99% | Population Tubulin-Different-Phenotype (%) [6]: 2% | Total Cell Count [6]: 137 | Population Apoptotic (%) [7]: 80% | Population Fragmented Nuclei (%) [7]: 13% | Population Healthy Nuclei (%) [7]: 79% | Population Hoechst High Intensity Objects (%) [7]: 3% | Population Membrane Permeable-Phenotype (%) [7]: 3% | Population Mitochondria Different-Phenotype (%) [7]: 3% | Population Mitotic Cells (%) [7]: 20% | Population Normal (%) [7]: 96% | Population Pyknosed Nuclei (%) [7]: 7% | Population Tubulin-Different-Phenotype (%) [7]: 1% | Total Cell Count [7]: 365 | Population Apoptotic (%) [8]: 81% | Population Fragmented Nuclei (%) [8]: 15% | Population Healthy Nuclei (%) [8]: 77% | Population Hoechst High Intensity Objects (%) [8]: 0% | Population Membrane Permeable-Phenotype (%) [8]: 8% | Population Mitochondria Different-Phenotype (%) [8]: 1% | Population Mitotic Cells (%) [8]: 18% | Population Normal (%) [8]: 99% | Population Pyknosed Nuclei (%) [8]: 6% | Population Tubulin-Different-Phenotype (%) [8]: 3% | Total Cell Count [8]: 164 | Population Apoptotic (%) [9]: 89% | Population Fragmented Nuclei (%) [9]: 14% | Population Healthy Nuclei (%) [9]: 75% | Population Hoechst High Intensity Objects (%) [9]: 2% | Population Membrane Permeable-Phenotype (%) [9]: 3% | Population Mitochondria Different-Phenotype (%) [9]: 1% | Population Mitotic Cells (%) [9]: 10% | Population Normal (%) [9]: 97% | Population Pyknosed Nuclei (%) [9]: 9% | Population Tubulin-Different-Phenotype (%) [9]: 1% | Total Cell Count [9]: 403 | Population Apoptotic (%) [10]: 85% | Population Fragmented Nuclei (%) [10]: 16% | Population Healthy Nuclei (%) [10]: 72% | Population Hoechst High Intensity Objects (%) [10]: 1% | Population Membrane Permeable-Phenotype (%) [10]: 5% | Population Mitochondria Different-Phenotype (%) [10]: 3% | Population Mitotic Cells (%) [10]: 15% | Population Normal (%) [10]: 98% | Population Pyknosed Nuclei (%) [10]: 10% | Population Tubulin-Different-Phenotype (%) [10]: 4% | Total Cell Count [10]: 190 | Population Apoptotic (%) [11]: 90% | Population Fragmented Nuclei (%) [11]: 15% | Population Healthy Nuclei (%) [11]: 77% | Population Hoechst High Intensity Objects (%) [11]: 1% | Population Membrane Permeable-Phenotype (%) [11]: 4% | Population Mitochondria Different-Phenotype (%) [11]: 3% | Population Mitotic Cells (%) [11]: 10% | Population Normal (%) [11]: 98% | Population Pyknosed Nuclei (%) [11]: 7% | Population Tubulin-Different-Phenotype (%) [11]: 2% | Total Cell Count [11]: 554 | Population Apoptotic (%) [12]: 81% | Population Fragmented Nuclei (%) [12]: 12% | Population Healthy Nuclei (%) [12]: 78% | Population Hoechst High Intensity Objects (%) [12]: 0% | Population Membrane Permeable-Phenotype (%) [12]: 7% | Population Mitochondria Different-Phenotype (%) [12]: 1% | Population Mitotic Cells (%) [12]: 18% | Population Normal (%) [12]: 100% | Population Pyknosed Nuclei (%) [12]: 9% | Population Tubulin-Different-Phenotype (%) [12]: 3% | Total Cell Count [12]: 238
